One data set deals with HeLa. Description: (§1) Cytotoxicity against human HeLa cells assessed as cell growth inhibition measured after 24 hrs by Celltiter Glo luminescent assay. The class given is cell-based. Conditions: hela, 24 h. In general terms: ATP-based viability assays read luminescence as a measure of living cells.
Data set [1] deals with Staphylococcus aureus. Description: Potentiation of cefazolin induced antibacterial activity against methicillin resistant Staphylococcus aureus ATCC BAA-44 assessed as minimum resensitizing concentration after 18 hrs by broth microdilution method. Particulars: ATCC BAA-44, 18 h, read-out: MEC. The class given is functional. The method, boiled down: (§2)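 Compound titrated in the presence of cefazolin at its CLSI breakpoint (8 μg/mL); MRC is the compound concentration at which no overnight growth occurs, in μg/mL; confirmed in triplicate.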
For orientation: In broth dilution the organism is exposed to a series of concentrations in liquid medium.

Data set [2] relates to Staphylococcus aureus. Description: Ratio of MIC for antibacterial activity against methicillin resistant Staphylococcus aureus ATCC BAA-44 to MEC for potentiation of cefazolin induced antibacterial activity against methicillin resistant Staphylococcus aureus ATCC BAA-44. The class given is functional. The method, boiled down: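 Compound MIC alone (CLSI broth microdilution) divided by its MRC with cefazolin at the 8 μg/mL breakpoint, both against MRSA BAA-44; each confirmed in triplicate.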

The subject of data set [3] is Staphylococcus aureus. Description: Antibacterial activity against methicillin resistant Staphylococcus aureus ATCC BAA-44 after 18 hrs by broth microdilution method. The class given is functional. Conditions: ATCC BAA-44, 18 h. Put shortly: (§3)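 Compound alone, MIC by standard CLSI broth microdilution; lowest concentration with no growth, reported in μg/mL; confirmed in triplicate.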

The test system of data set [4] is Staphylococcus aureus. The data set is described as follows: Antibacterial activity against methicillin resistant Staphylococcus aureus ATCC BAA-44 at 128 to 256 ug/ml after 18 hrs by broth microdilution method. The class given is functional, organism-based.
Data set [5] can be described thus: as §1. The class given is cell-based. Particulars: HeLa cells.
Data set [6] deals with Staphylococcus aureus. The data set is described as follows: Antibacterial activity against methicillin resistant Staphylococcus aureus ATCC BAA-1764 after 18 hrs by broth microdilution method. The class given is functional. Particulars: ATCC BAA-1764, 18 h. Put shortly: as §3
Data set [7] concerns Staphylococcus aureus. Description: Potentiation of cefazolin induced antibacterial activity against methicillin resistant Staphylococcus aureus ATCC BAA-1764 assessed as minimum resensitizing concentration after 18 hrs by broth microdilution method. The class given is functional. Conditions: ATCC BAA-1764, 18 h, read-out: MEC. Put shortly: as §2
Data set [8] has as its system Staphylococcus aureus. The data set is described as follows: Potentiation of cefazolin induced antibacterial activity against methicillin resistant Staphylococcus aureus NR-46411 assessed as minimum resensitizing concentration after 18 hrs by broth microdilution method. The class given is functional. Conditions: NR-46411, 18 h, read-out: MEC. Put shortly: as §2
Data set [9] has as its system Staphylococcus aureus. The data set is described as follows: Potentiation of cefazolin induced antibacterial activity against methicillin resistant Staphylococcus aureus NRS384 assessed as minimum resensitizing concentration after 18 hrs by broth microdilution method. The class given is functional. Conditions: NRS384, 18 h, read-out: MEC. Put shortly:
as §2

For data set [10], the system named is Staphylococcus aureus. The data set is described as follows: Potentiation of cefazolin induced antibacterial activity against methicillin resistant Staphylococcus aureus NRS100 assessed as minimum resensitizing concentration after 18 hrs by broth microdilution method. The class given is functional. Particulars: NRS100, 18 h, read-out: MEC. Put shortly: as §2

Data set [11] has as its system Staphylococcus aureus. The data set is described as follows: Potentiation of cefuroxime induced antibacterial activity against methicillin resistant Staphylococcus aureus ATCC BAA-1764 assessed as minimum resensitizing concentration after 18 hrs by broth microdilution method. The class given is functional. Conditions: ATCC BAA-1764, 18 h, read-out: MEC. The method, boiled down: (§4)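 Compound titrated with cefuroxime, using the same method as the cefazolin MRC; MRC is the lowest compound concentration preventing overnight growth, in μg/mL.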

For data set [12], the system named is Staphylococcus aureus. Description: Potentiation of cefuroxime induced antibacterial activity against methicillin resistant Staphylococcus aureus NR-46411 assessed as minimum resensitizing concentration after 18 hrs by broth microdilution method. The class given is functional. Particulars: NR-46411, 18 h, read-out: MEC. Put shortly: as §4
In data set [13] the test system is Staphylococcus aureus. Description: Potentiation of cefuroxime induced antibacterial activity against methicillin resistant Staphylococcus aureus NRS384 assessed as minimum resensitizing concentration after 18 hrs by broth microdilution method. The class given is functional. Conditions: NRS384, 18 h, read-out: MEC. Put shortly: as §4
The test system of data set [14] is Staphylococcus aureus. Description: Potentiation of cefuroxime mediated antibacterial activity against methicillin resistant Staphylococcus aureus NRS100 assessed as minimum resensitizing concentration after 18 hrs by broth microdilution method. The class given is functional. Conditions: NRS100, 18 h, read-out: MEC. The method, boiled down: as §4
For data set [15], the system named is Staphylococcus aureus. Description: Potentiation of cefazolin induced antibacterial activity against Staphylococcus aureus ATCC BAA-1683 assessed as minimum resensitizing concentration after 18 hrs by broth microdilution method. The class given is functional. Particulars: ATCC BAA-1683, 18 h, read-out: MEC. Put shortly: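 MRSA BAA-1683 grown overnight with cefazolin held at its CLSI breakpoint, 8 μg/mL, plus varying analogue; MRC = analogue concentration giving no overnight growth; confirmed in triplicate.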

Data set [16] relates to Staphylococcus aureus. The data set is described as follows: Potentiation of cefuroxime induced antibacterial activity against Staphylococcus aureus ATCC BAA-1683 assessed as minimum resensitizing concentration after 18 hrs by broth microdilution method. The class given is functional. Particulars: ATCC BAA-1683, 18 h, read-out: MEC. Put shortly: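 MRSA BAA-1683 grown overnight with cefuroxime plus varying analogue, method as for cefazolin MRC (antibiotic at CLSI breakpoint); MRC = analogue concentration giving no overnight growth; confirmed in triplicate.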

The record followed here is ChEMBL document CHEMBL4406847, “Tryptoline-based benzothiazoles re-sensitize MRSA to β-lactam antibiotics” (Bioorg Med Chem, 2019).

Molecules are shown by their SMILES. Converted amounts (≈) assume the structure as drawn. The source made the active and inactive calls. No cut-off for these calls is given here.

Usually GI50 stands for the concentration that inhibits growth by half. In the case of `FC(F)(F)Oc1ccc2nc(N3CCc4c([nH]c5ccc(Cl)cc45)C3)sc2c1`, the 50% growth inhibitory concentration (GI50) with HeLa stood at 7.3 µg/mL (≈ 17.2 µM). In the data set with Staphylococcus aureus [1], the minimal effective concentration was determined as 1 µg/mL. Besides, the Ratio with Staphylococcus aureus [2] came out at 0.

A word on the MIC: it is the least concentration at which growth counts as inhibited. A high value points to a less susceptible organism. In the case of `FC(F)(F)c1ccc(NC(=S)N2CCc3c([nH]c4ccc(Cl)cc34)C2)cc1`, in the data set with Staphylococcus aureus [3], inhibition of growth (MIC) required 2 µg/mL (≈ 4.88 µM). For the same compound, the minimal effective concentration in the data set with Staphylococcus aureus [1] is 1 µg/mL. Moreover, the Ratio in the data set on Staphylococcus aureus [2] worked out at 2.

Take `S=C(Nc1ccc(Cl)cc1)N1CCc2c([nH]c3ccc(Cl)cc23)C1`: in the data set with Staphylococcus aureus [3], the MIC was found to be 4 µg/mL (≈ 10.6 µM). In addition, in the data set on Staphylococcus aureus [1], the minimal effective concentration came out at 2 µg/mL. For the same compound, the Ratio with Staphylococcus aureus [2] amounted to 2.

Take `FC(F)(F)c1cccc2sc(N3CCc4c([nH]c5ccc(Cl)cc45)C3)nc12`: the GI50 in the data set with HeLa came to 8 µg/mL (≈ 19.6 µM). The compound also displayed an MIC in the data set on Staphylococcus aureus [3] of more than 32 µg/mL. The minimal effective concentration with Staphylococcus aureus [1] is 1 µg/mL. Moreover, in the data set with Staphylococcus aureus [2], the Ratio was 32.

On to `COC(=O)C1CN(c2nc3ccc(Cl)cc3s2)Cc2[nH]c3ccc(Cl)cc3c21` (racemic), for which the GI50 in the data set on HeLa was 6.6 µg/mL (≈ 15.3 µM). This compound also had an MIC against Staphylococcus aureus [3] of more than 32 µg/mL. Further, in the data set with Staphylococcus aureus [1], the minimal effective concentration worked out at 1 µg/mL. Moreover, the Ratio in the data set on Staphylococcus aureus [2] was determined as 32.

On to `Clc1ccc2[nH]c3c(c2c1)CCN(c1nc2c(Cl)cccc2s1)C3`, for which, in the data set on HeLa, the GI50 came to 27.7 µg/mL (≈ 74 µM). For the same compound, the MIC in the data set with Staphylococcus aureus [3] was more than 64 µg/mL. Moreover, the minimal effective concentration in the data set with Staphylococcus aureus [1] was found to be 2 µg/mL. The Ratio in the data set on Staphylococcus aureus [2] was determined as 32.

Consider `Cc1nnc(SCC2=C(C(=O)O)N3C(=O)[C@@H](NC(=O)Cn4cnnn4)[C@H]3SC2)s1`, for which, in the data set on Staphylococcus aureus [4], the outcome was Active.

As for `O=C(O)C1CN(c2nc3ccc(Cl)cc3s2)Cc2[nH]c3ccc(Cl)cc3c21` (racemic), in the data set on HeLa, the GI50 stood at 65 µg/mL (≈ 155 µM). Also, in the data set with Staphylococcus aureus [3], the lowest concentration to inhibit growth (MIC) was 32 µg/mL (≈ 76.5 µM). Further, the minimal effective concentration in the data set on Staphylococcus aureus [1] stood at 16 µg/mL. For the same compound, the Ratio in the data set with Staphylococcus aureus [2] came to 0.

On to `Clc1ccc2nc(N3CCc4c([nH]c5ccc(Cl)cc45)C3)sc2c1`, for which the GI50 with HeLa was found to be 13.2 µg/mL (≈ 35.3 µM). In the data set with Staphylococcus aureus [3], this compound gave a minimal inhibitory concentration (MIC) of more than 64 µg/mL. Moreover, the minimal effective concentration with Staphylococcus aureus [1] came out at 2 µg/mL. In the data set with Staphylococcus aureus [2], the Ratio came to 32.

As for `Nc1cc(Cl)c2nc(N3CCc4c([nH]c5ccc(Cl)cc45)C3)sc2c1`, the GI50 at 24 h in data set [5] was more than 100 µg/mL. Also, in the data set on Staphylococcus aureus [6], the minimum inhibitory concentration (MIC) is more than 32 µg/mL. Moreover, the minimal effective concentration in the data set with Staphylococcus aureus [7] is 0.5 µg/mL; in the data set on Staphylococcus aureus [8], 0.5 µg/mL; in the data set with Staphylococcus aureus [9], 4 µg/mL; with Staphylococcus aureus [10] it was 4 µg/mL; in the data set on Staphylococcus aureus [11], 32 µg/mL; with Staphylococcus aureus [12] it was less than 0.25 µg/mL. The minimal effective concentration turned out to be 4 µg/mL in the data set with Staphylococcus aureus [13]; 4 µg/mL in the data set on Staphylococcus aureus [14]; 1 µg/mL in the data set with Staphylococcus aureus [15]; 8 µg/mL with Staphylococcus aureus [16]; 2 µg/mL in the data set on Staphylococcus aureus [1].

In the case of `CO/N=C(\C(=O)N[C@@H]1C(=O)N2C(C(=O)O)=C(COC(N)=O)CS[C@H]12)c1ccco1`, the outcome with Staphylococcus aureus [4] was Active.

With `FC(F)(F)Oc1ccc(NC(=S)N2CCc3c([nH]c4ccc(Cl)cc34)C2)cc1`, the minimal effective concentration in the data set on Staphylococcus aureus [1] was 1 µg/mL. For the same compound, the Ratio with Staphylococcus aureus [2] amounted to 2.
